The source made the active and inactive calls. No cut-off for these calls is given here.
Assays:
[1] = AUC (0 to inf) in ICR mouse at 10 mg/kg, po measured up to 24 hrs by LC-MS/MS analysis; format: ADME, organism-based; parameters: route oral, dose 10 mg/kg, time <=24; conditions: in vivo
[2] = Half life in ICR mouse at 10 mg/kg, po measured up to 24 hrs by LC-MS/MS analysis; format: ADME, organism-based; conditions: in vivo
[3] = Volume of distribution at steady state in ICR mouse at 2 mg/kg, iv measured up to 24 hrs by LC-MS/MS analysis; format: ADME, organism-based; conditions: in vivo, read-out: Vdss
NCI-H446 [4] = test: Effect on cMYC protein expression level in human NCI-H446 cells xenografted in athymic nu/nu nude mouse at 100 mg/kg, po measured upto 24 hrs by western blot analysis relative to control; conditions: time hrs <=24
NCI-H446 [5] = test: Anti-tumor activity against human NCI-H446 cells xenografted in athymic nu/nu nude mouse assessed as reduction in tumor volume at 50 mg/kg, po administered at 5 on-2-off for 3 weeks and further dosed 100 mg/kg, po for 4 th week relative to control; format: functional, organism-based; conditions: time 4.0 weeks
Procedure, shortened: (§1)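 Male athymic nu/nu mice, 6 weeks old, inoculated subcutaneously with 1 × 10⁶ NCI-H446 cells in saline with 50% Matrigel. Dosing IV or oral, vehicle 5% dimethylacetamide/95% PEG400, on a 5-on-2-off schedule for 2–4 weeks once tumors reached ≥200 mm³. Caliper volume = length × width²/2; tumors and body weight measured at least twice weekly. ANOVA with Student–Newman–Keuls, P < 0.05.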

[6] = Toxicity in athymic nu/nu nude mouse xenografted with NCI-H446 cells assessed as reduction in body weight 50 mg/kg, po administered at 5 on-2-off for 3 weeks and further dosed 100 mg/kg, po for 4 th week relative to control; format: organism-based; parameters: scale not given: the % may be the effect or the level left; conditions: in vivo, 672 h, at 50 to 100 mg/kg, dose 50-100 mg/kg, time 4 weeks; procedure, shortened: as §1
[7] = AUC (0 to inf) in ICR mouse at 2 mg/kg, iv measured up to 24 hrs by LC-MS/MS analysis; format: ADME, organism-based; parameters: route intravenous, dose 2 mg/kg, time <=24; conditions: ICR, in vivo
NCI-H446 [8] = test: Anti-tumor activity against human NCI-H446 cells xenografted in athymic nu/nu nude mouse assessed as reduction in tumor volume at 50 to 100 mg/kg, po administered at 5 on-2-off for 2 to 4 weeks; format: functional, organism-based; conditions: dose 50-100 mg/kg, time 2-4 weeks; procedure, shortened: as §1
[9] = Half life in ICR mouse at 2 mg/kg, iv measured up to 24 hrs by LC-MS/MS analysis; format: ADME, organism-based; conditions: in vivo
[10] = Clearance in ICR mouse at 2 mg/kg, iv measured up to 24 hrs by LC-MS/MS analysis; format: ADME, organism-based; conditions: in vivo
[11] = Cmax in ICR mouse at 10 mg/kg, po measured up to 24 hrs by LC-MS/MS analysis; format: ADME, organism-based; parameters: route oral, dose 10 mg/kg, time <=24; conditions: in vivo
[12] = Inhibition of Histone H3 phosphorylation in human NCI-H446 cells xenografted in assessed as reduction in phosphorylation at Ser 10 residue at 100 mg/kg, po measured upto 8 hrs by western blot analysis relative to control
[13] = Toxicity in athymic nu/nu nude mouse xenografted with NCI-H446 cells assessed as reduction in body weight at 50 to 100 mg/kg, po administered at 5 on-2-off for 2 to 4 weeks relative to control; format: organism-based; parameters: scale not given: the % may be the effect or the level left; conditions: in vivo, dose lower 50 mg/kg, time lower 2 weeks, dose upper 100 mg/kg, time upper 4 weeks; procedure, shortened: as §1
[14] = Tmax in ICR mouse at 10 mg/kg, po measured up to 24 hrs by LC-MS/MS analysis; format: ADME, organism-based; conditions: in vivo
NCI-H446 [15] = test: Induction of apoptosis in human NCI-H446 cells xenografted in athymic nu/nu nude mouse assessed as increase in cleaved PARP1 protein expression level at 100 mg/kg, po measured up to 24 hrs by Western blot analysis; conditions: time hrs <=24
NCI-H446 [16] = test: Induction of apoptosis in human NCI-H446 cells xenografted in athymic nu/nu nude mouse assessed as increase in cleaved CASP3 protein expression level at 100 mg/kg, po measured up to 24 hrs by IHC analysis; conditions: time hrs <=24
[17] = Toxicity in athymic nu/nu nude mouse xenografted with NCI-H446 cells assessed as reduction in body weight at 50 mg/kg, iv administered at 5 on-2-off for 2 to 4 weeks relative to control; format: organism-based; parameters: scale not given: the % may be the effect or the level left; conditions: in vivo, time 2-4 weeks; procedure, shortened: as §1
NCI-H82 [18] = test: Inhibition of Histone H3 phosphorylation in human NCI-H82 cells assessed as reduction in phosphorylation at Ser 10 residue at 50 to 1000 nM after 24 hrs by Western blot analysis; format: cell-based; conditions: dose 50-1000 nM
Procedure, shortened: (§2)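 Cells treated with compound at various concentrations for 24 h, then washed in PBS, lysed in Laemmli buffer and boiled 10 min. Lysates run on SDS-PAGE, transferred to PVDF and probed with antibodies, then AP- or HRP-conjugated secondaries with chemiluminescent detection. Loading control β-actin. NCI-H82 grown in RPMI1640 and SK-N-BE(2) in MEM, each with 10% FBS. Relative levels quantified from triplicate experiments.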

[19] = biological target: T1, Aurora kinase A (Homo sapiens) (UniProt O14965); conditions: NCI-H82, dose 50-1000 nM, time 24.0 hrs
T1 sequence (whole entry): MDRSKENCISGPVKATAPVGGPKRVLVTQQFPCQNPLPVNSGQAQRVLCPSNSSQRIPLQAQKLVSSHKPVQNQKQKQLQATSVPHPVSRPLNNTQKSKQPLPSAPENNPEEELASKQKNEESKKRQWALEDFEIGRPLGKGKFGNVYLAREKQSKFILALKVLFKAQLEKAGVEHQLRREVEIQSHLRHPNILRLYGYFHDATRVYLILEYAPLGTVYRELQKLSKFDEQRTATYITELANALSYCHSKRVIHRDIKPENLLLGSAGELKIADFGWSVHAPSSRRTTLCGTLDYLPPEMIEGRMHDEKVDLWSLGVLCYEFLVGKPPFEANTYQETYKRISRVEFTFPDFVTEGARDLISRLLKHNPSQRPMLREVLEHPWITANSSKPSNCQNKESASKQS

SK-N-BE(2) [20] = test: Down regulation of Cyclin B1 expression in human SKNBE2 cells at 50 to 1000 nM after 24 hrs by Western blot analysis; format: functional, cell-based; conditions: dose 50-1000 nM; procedure, shortened: as §2
SKNBE2 = test: Inhibition of Histone H3 phosphorylation in human SKNBE2cells assessed as reduction in phosphorylation at Ser 10 residue at 50 to 1000 nM after 24 hrs by Western blot analysis; conditions: dose 50-1000 nM; procedure, shortened: as §2
NCI-H82 [21] = test: Down regulation of Cyclin B1 expression in human NCI-H82 cells at 50 to 1000 nM after 24 hrs by Western blot analysis; format: functional, cell-based; conditions: dose 50-1000 nM; procedure, shortened: as §2
NCI-H526 = test: Growth inhibition of human NCI-H526 cells assessed as reduction in cell viability after 72 hrs by PrestoBlue Cell Viability assay; format: functional, cell-based; conditions: NCI-H526, 72 h
Procedure, shortened: (§3)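 Cells seeded at 5000–10,000 per well; after 24 h, treated with an eight-point titration from 0 to 10 μM in triplicate. After 72 h exposure, viability read by PrestoBlue fluorescence, and IC50 computed from the titration. SCLC lines grown in RPMI1640 and SK-N-BE(2) in MEM, each with 10% FBS.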

[22] = biological target: Aurora kinase B (Homo sapiens) (UniProt Q96GD4); test: Inhibition of Aurora B phosphorylation in human SKNBE2 cells assessed as reduction in phosphorylation at Thr 232 residue at 50 to 1000 nM after 24 hrs by Western blot analysis; format: cell-based; conditions: dose 50-1000 nM; procedure, shortened: as §2
NCI-H82 [23] = test: Down regulation of cMYC protein expression level in human NCI-H82 cells at 1 uM incubated for 2 to 4 hrs in presence of MG132 by Western blot analysis; format: functional, cell-based; conditions: time 2-4 hrs
[24] = biological target: Aurora kinase B (Homo sapiens) (UniProt Q96GD4); test: Inhibition of Aurora B phosphorylation in human NCI-H82 cells assessed as reduction in phosphorylation at Thr 232 residue at 50 to 1000 nM after 24 hrs by Western blot analysis; format: cell-based; conditions: dose 50-1000 nM; procedure, shortened: as §2
SK-N-BE(2) [25] = test: Growth inhibition of human SKNBE2 cells assessed as reduction in cell viability after 24 hrs by PrestoBlue Cell Viability assay; conditions: SKNBE2, 24 h
[26] = Growth inhibition of human NCI-H841 cells assessed as reduction in cell viability after 72 hrs by PrestoBlue Cell Viability assay; format: functional, cell-based; conditions: NCI-H841, 72 h; procedure, shortened: as §3
NCI-H82 [27] = test: Induction of cell cycle arrest in human NCI-H82 cells at 1 uM after 24 hrs by Propidium iodide staining based flow cytometric analysis; format: functional
NCI-H209 = test: Growth inhibition of human NCI-H209 cells assessed as reduction in cell viability after 72 hrs by PrestoBlue Cell Viability assay; format: functional, cell-based; conditions: NCI-H209, 72 h; procedure, shortened: as §3
[28] = Oral bioavailability in ICR mouse at 10 mg/kg measured up to 24 hrs by LC-MS/MS analysis; format: ADME, organism-based; conditions: in vivo
[29] = biological target: T1, Aurora kinase A (Homo sapiens); conditions: SKNBE2, dose 50-1000 nM, time 24.0 hrs

Sequence of Aurora kinase B (Homo sapiens) (Q96GD4 whole entry): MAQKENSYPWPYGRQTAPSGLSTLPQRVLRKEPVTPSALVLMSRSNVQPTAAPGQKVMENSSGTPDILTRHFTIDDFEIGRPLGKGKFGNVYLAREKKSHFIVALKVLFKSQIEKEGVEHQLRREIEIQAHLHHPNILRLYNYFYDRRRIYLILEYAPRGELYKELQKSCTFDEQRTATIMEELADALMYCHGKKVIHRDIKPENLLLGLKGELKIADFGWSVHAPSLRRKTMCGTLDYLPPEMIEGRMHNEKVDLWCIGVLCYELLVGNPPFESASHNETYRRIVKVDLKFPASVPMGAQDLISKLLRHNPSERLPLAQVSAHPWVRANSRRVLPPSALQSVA

## CCC(=O)n1nc(C)cc1Nc1cc(N2CCN(CC)CC2)nc(N[C@H]2CCN(C(=O)c3ccc(Cl)cc3F)C2)n1
[1]
  AUC(0-inf): 4400 ng·h/mL
[2]
  half-life: 2.7 h
[3]
  Vd: 3.4 L/kg
NCI-H446 [4]
  Activity: Active
NCI-H446 [5]
  Activity: Active
[6]
  Activity: < 5%
[7]
  AUC(0-inf): 1410 ng·h/mL
NCI-H446 [8]
  Activity: Dose-Dependent Effect
[9]
  half-life: 4.8 h
[10]
  clearance: 21.3 mL/min/kg
[11]
  Cmax: 2080 ng/mL
[12]
  inhibition in vivo at 100 mg/kg: > 90%
[13]
  Activity: < 5%
[14]
  Tmax: 0.3 h
NCI-H446 [15]
  Activity: Active
NCI-H446 [16]
  Activity: Active

## CCN1CCN(c2cc(Nc3cc(C)[nH]n3)nc(N[C@H]3CCN(C(=O)c4ccc(Cl)cc4F)C3)n2)CC1
[17]
  Activity: < 5%
NCI-H82 [18]
  inhibition: Active
[19]
  inhibition: Dose-Dependent Effect
SK-N-BE(2) [20]
  Activity: Active
[1]
  AUC(0-inf): 533 ng·h/mL
SKNBE2
  inhibition: Active
[2]
  half-life: 1.6 h
NCI-H82 [21]
  Activity: Active
NCI-H526
  IC50: < 100 nM
[22]
  inhibition: Dose-Dependent Effect
NCI-H82 [23]
  Activity: inactive
[24]
  inhibition: Dose-Dependent Effect
SK-N-BE(2) [25]
  IC50: 1 nM
[26]
  IC50: 2090 nM
[3]
  Vd: 11.3 L/kg
[7]
  AUC(0-inf): 703 ng·h/mL
NCI-H82 [27]
  Activity: Active
NCI-H209
  IC50: 20.7 nM
[9]
  half-life: 4 h
[28]
  bioavailability: 16.8%
[10]
  clearance: 53.7 mL/min/kg
[11]
  Cmax: 395 ng/mL
[14]
  Tmax: 1 h
[29]
  inhibition: Dose-Dependent Effect

Reference: ChEMBL document CHEMBL5033992, “Discovery and Synthesis of a Pyrimidine-Based Aurora Kinase Inhibitor to Reduce Levels of MYC Oncoproteins” (J Med Chem, 2021)
